Among the data in ChEMBL document CHEMBL1121911, “Analgesic narcotic antagonists. 8. 7 alpha-Alkyl-4,5 alpha-epoxymorphinan-6-ones” (1981) are ED50 values, retold here.

The source made the active and inactive calls. The calls are words filed in the database; no cut-off is given here.

Test [1] relates to Rattus norvegicus. Put plainly: Narcotic antagonist activity in heat stimulus rat tail flick assay after subcutaneous administration. The test is classed as functional. The settings on record: sc. The gist of the method:
(§1)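 Subcutaneous dosing. Salts were given in distilled H2O, and free bases were dissolved with 1 N HCl and then diluted. Each ED50 (agonist) or AD50 (antagonist) came from at least three doses, with at least five animals per dose.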

In test [2] the test system is Mus musculus. Description: Narcotic agonistic activity in acetic acid mouse writhing assay after subcutaneous administration of the drug. Particulars: sc. The test is classed as functional. The gist of the method: as §1
Test [3] has as its system Rattus norvegicus. Description: Compound was tested for antinociceptive activity in heat stimulus rat tail flick assay after subcutaneous administration of the drug. Particulars: sc. The test is classed as functional. The gist of the method:
as §1

Test [4] has as its system Mus musculus. Description: Compound was tested for narcotic agonistic activity in acetic acid mouse writhing assay after subcutaneous administration of the drug at a dose of 26 uM/kg; Inactive. The test is classed as functional, organism-based. (An intraperitoneal irritant provokes the stretching counted in writhing tests.)
Test [5] has as its system Mus musculus. Description: Compound was tested for narcotic agonistic activity in acetic acid mouse writhing assay after subcutaneous administration of the drug at a dose of 23 uM/kg; Inactive. The test is classed as functional, organism-based.
Test [6] has as its system Rattus norvegicus. Put plainly: Compound was tested for antinociceptive activity in heat stimulus rat tail flick assay after subcutaneous administration of the drug at a dose of 23 umol/Kg; Inactive. The test is classed as functional, organism-based.
Test [7] relates to Rattus norvegicus. Description: Compound was tested for antinociceptive activity in heat stimulus rat tail flick assay after subcutaneous administration of the drug at a dose of 21 umol/Kg; Inactive. The test is classed as functional, organism-based.
Test [8] has as its system Mus musculus. Put plainly: Compound was tested for narcotic agonistic activity in acetic acid mouse writhing assay after subcutaneous administration of the drug at a dose of 25 uM/kg; Inactive. The test is classed as functional, organism-based.
The test system of test [9] is Rattus norvegicus. Put plainly: Compound was tested for antinociceptive activity in heat stimulus rat tail flick assay after subcutaneous administration of the drug at a dose of 18 umol/Kg; Inactive. The test is classed as functional, organism-based.
In test [10] the test system is Mus musculus. Description: Compound was tested for narcotic agonistic activity in acetic acid mouse writhing assay after subcutaneous administration of the drug at a dose of 28 uM/kg; Inactive. The test is classed as functional, organism-based.
The subject of test [11] is Rattus norvegicus. Description: Compound was tested for antinociceptive activity in heat stimulus rat tail flick assay after subcutaneous administration of the drug at a dose of 25 umol/Kg; Inactive. The test is classed as functional, organism-based.
Test [12] has as its system Rattus norvegicus. Description: Compound was tested for antinociceptive activity in heat stimulus rat tail flick assay after subcutaneous administration of the drug at a dose of 28 umol/Kg; Inactive. The test is classed as functional, organism-based. (In general: Hot-plate and tail-flick tests time the reaction to a heat stimulus.)
Test [13] relates to Mus musculus. Description: Compound was tested for narcotic agonistic activity in acetic acid mouse writhing assay after subcutaneous administration of the drug at a dose of 18 uM/kg; Inactive. The test is classed as functional, organism-based.
Test [14] deals with Rattus norvegicus. Description: Compound was tested for antinociceptive activity in heat stimulus rat tail flick assay after subcutaneous administration of the drug at a dose of 30 umol/Kg; Inactive. The test is classed as functional, organism-based.
For test [15], the system named is Rattus norvegicus. Put plainly: Compound was tested for antinociceptive activity in heat stimulus rat tail flick assay after subcutaneous administration of the drug at a dose of 29 umol/Kg; Inactive. The test is classed as functional, organism-based.

On to `C[C@H]1CC2C3Cc4ccc(O)c5c4C2(CCN3CC2CCC2)[C@@H](O5)C1=O` (stereo not given in full), for which the ED50 (as a rule, the dose that gives a 50% effect, or the effect in half of the subjects) worked out at 33.1 µmol/kg in test [1] and 0.8 µmol/kg in test [2]. As to `COc1ccc2c3c1O[C@H]1C(=O)CC[C@H]4[C@@H](C2)N(C)CC[C@]314` [HYDROCODONE], the ED50 in test [3] turned out to be 5.2 µmol/kg; in [2], 2.4 µmol/kg. As to `COc1ccc2c3c1O[C@H]1C(=O)[C@@H](C)[C@H](C)C4C(C2)N(CC2CC2)CCC341` (stereo not given in full), the ED50 in test [1] was 2.4 µmol/kg; in [2], over 25 µmol/kg. In test [1], `C[C@@H]1C(=O)[C@@H]2Oc3c(O)ccc4c3C23CCN(CC2CC2)C(C4)C3[C@H]1C` (stereo not given in full) had an ED50 of 1.5 µmol/kg. Moreover, the ED50 result in test [4] is “inactive”. Take `COc1ccc2c3c1O[C@H]1C(=O)[C@@H](CC(C)(C)C)CC4C(C2)N(C)CCC341` (stereo not given in full): the ED50 result in [5] and in [6] was “inactive” throughout.

Take `COc1ccc2c3c1O[C@H]1C(=O)CCC4(O)C(C2)N(CC2CCC2)CCC314` (stereo not given in full): the ED50 in [1] is over 18 µmol/kg; in test [2] it was 16.2 µmol/kg. In the case of `C[C@H]1CC2(O)C3Cc4ccc(O)c5c4C2(CCN3CC2CC2)[C@@H](O5)C1=O` (stereo not given in full), the ED50 in test [1] was 0.09 µmol/kg. Further, in test [4], the ED50 entry was “inactive”. Consider `CC[C@H]1CC2C3Cc4ccc(OC)c5c4C2(CCN3C)[C@@H](O5)C1=O` (stereo not given in full), for which the ED50 result in [7] is “inactive”. In [2], this molecule gave an ED50 of 4.6 µmol/kg. For `CC(C)=CCN1CC[C@]2(C)c3cc(O)ccc3C[C@H]1[C@H]2C` [(+)-PENTAZOCINE], the ED50 in test [1] amounted to 36.4 µmol/kg; in test [2], 13 µmol/kg. As for `O=C1CCC2C3Cc4ccc(O)c5c4C2(CCN3CC2CC2)[C@H]1O5` (stereo not given in full), the ED50 in test [1] came to 0.6 µmol/kg; in test [2], 4.1 µmol/kg. Take `COc1ccc2c(c1O)C13CCN(CC4CCC4)C(C2)C1[C@@H](C)[C@H](C)C(=O)C3` (stereo not given in full): the ED50 is over 22 µmol/kg in test [1] and 14 µmol/kg in test [2]. `COc1ccc2c3c1OC1C(=O)[C@@H](C)CC4C(C2)N(CC2CC2)CCC314` (stereo not given in full): in test [1], the 50% effect level (ED50) was put at a dose of 4.1 µmol/kg. In addition, in [8], the ED50 result is “inactive”.

For the molecule `O=C1CCC2C3Cc4ccc(O)c5c4C2(CCN3CC2CCC2)[C@H]1O5` (stereo not given in full), the figures for the ED50 in [1] and in [2] were 5 µmol/kg and 0.2 µmol/kg, respectively.

For the molecule `C[C@H]1CC2C3Cc4ccc(O)c5c4C2(CCN3CC2CC2)C(O5)C1=O` (stereo not given in full), the ED50 in test [1] is 4.4 µmol/kg; in test [2], 1.1 µmol/kg.

For `COc1ccc2c3c1O[C@H]1C(=O)[C@@H](C)CC4(O)C(C2)N(CC2CCC2)CCC314` (stereo not given in full), the ED50 entry in test [9] is “inactive”. In addition, the ED50 in test [2] stood at 1.2 µmol/kg. `COc1ccc2c3c1O[C@H]1C(=O)CC[C@@]4(O)[C@@H](C2)N(CC2CC2)CC[C@]314`: it took a dose of 0.7 µmol/kg to reach the 50% effect level in test [1] (ED50). Besides, the ED50 result in [10] was “inactive”. `COc1ccc2c3c1O[C@H]1C(=O)CCC4C(C2)N(CC2CCC2)CCC341` (stereo not given in full) came in with a median effective dose (ED50) in test [2] of 20.3 µmol/kg. As for `CCCCC[C@H]1CC2C3Cc4ccc(OC)c5c4C2(CCN3C)[C@@H](O5)C1=O` (stereo not given in full), in test [2], the ED50 stood at 20.7 µmol/kg. For `COc1ccc2c3c1O[C@H]1C(=O)[C@@H](Cc4ccccc4)CC4C(C2)N(C)CCC341` (stereo not given in full), the ED50 entry in test [11] is “inactive”. In addition, the ED50 in test [2] is over 25 µmol/kg. `COc1ccc2c3c1O[C@H]1C(=O)[C@@H](C)CC4C(C2)N(C)CCC341` (stereo not given in full): the figures for the ED50 in [3] and in [2] were 4.2 µmol/kg and 2.7 µmol/kg, respectively. Consider `COc1ccc2c3c1O[C@H]1C(=O)/C(=C/N(C)C)CC4C(C2)N(C)CCC341` (stereo not given in full), for which, in test [12], the ED50 entry was “inactive”. The ED50 in test [2] turned out to be 11 µmol/kg. As for `C[C@H]1[C@H]2Cc3ccc(O)cc3[C@]1(C)CCN2CC1CC1` [CYCLAZOCINE], the ED50 in [1] stood at 0.8 µmol/kg; in test [2] it was 0.4 µmol/kg. In [3], `COc1ccc2c3c1O[C@H]1[C@@H](O)[C@@H](CC(C)(C)O)CC4C(C2)N(C)CCC341` (stereo not given in full) registered an ED50 of over 18 µmol/kg. Further, in [13], the ED50 entry is “inactive”.

`COc1ccc2c(c1OC)C13CCN(CC4CC4)C(C2)C1C[C@H](C)C(=O)C3` (stereo not given in full): the ED50 was about 25 µmol/kg in test [1] and 9.1 µmol/kg in test [2].

Turning to `O=C1CCC2(O)C3Cc4ccc(O)c5c4C2(CCN3CC2CCC2)[C@H]1O5` (stereo not given in full), the ED50 is 1.1 µmol/kg in [1] and 9.7 µmol/kg in [2]. As for `COc1ccc2c3c1O[C@H]1[C@@H](O)C=C[C@H]4[C@@H](C2)N(C)CC[C@@]341` [CODEINE], the ED50 in test [3] turned out to be 75 µmol/kg; in [2], 10.3 µmol/kg. As to `C=CCN1CC[C@]23c4c5ccc(O)c4O[C@H]2[C@@H](O)C=C[C@H]3[C@H]1C5` [NALORPHINE], the ED50 in [1] worked out at 2.5 µmol/kg; in test [2] it was 3.5 µmol/kg. In the case of `COc1ccc2c3c1O[C@H]1C(=O)[C@@H](C)CC4(O)C(C2)N(CC2CC2)CCC314` (stereo not given in full), the ED50 was 25.4 µmol/kg in test [1] and 18.7 µmol/kg in test [2].

Consider `COc1ccc2c3c1O[C@H]1C(=O)[C@@H](CO)CC4C(C2)N(C)CCC341` (stereo not given in full), for which the ED50 result in test [14] is “inactive”. Also, in [2], it took a dose of 9.1 µmol/kg to reach the 50% effect level (ED50). With `COc1ccc2c3c1O[C@H]1c4oc(C)cc4CC4C(C2)N(C)CCC341` (stereo not given in full), the ED50 result in [14] was “inactive”. It took a dose of 12.3 µmol/kg to reach the 50% effect level in test [2] (ED50). With `O=C1CC[C@@]2(O)[C@H]3Cc4ccc(O)c5c4[C@@]2(CCN3CC2CC2)[C@H]1O5` [NALTREXONE], the ED50 was 0.2 µmol/kg in test [1] and over 28 µmol/kg in [2]. `COc1ccc2c3c1O[C@H]1[C@@H](O)[C@@H](CC(C)=O)CC4C(C2)N(C)CCC341` (stereo not given in full): the ED50 result in [12] was “inactive”. In addition, the ED50 in test [2] was over 28 µmol/kg.

Molecule `CN1CC[C@]23c4c5ccc(O)c4O[C@H]2[C@@H](O)C=C[C@H]3[C@H]1C5` [MORPHINE] came in with an ED50 in [3] of 19 µmol/kg. With `COc1ccc2c3c1O[C@H]1c4[nH]c(C)cc4CC4C(C2)N(C)CCC341` (stereo not given in full), in test [15], the ED50 result was “inactive”. This molecule had an ED50 in test [2] of over 29 µmol/kg. Take `COc1ccc2c(c1O)C13CCN(CC4CC4)C(C2)C1[C@@H](C)[C@H](C)C(=O)C3` (stereo not given in full): the median effective dose (ED50) in test [1] and in test [2] was over 25 µmol/kg in each case. Consider `COc1ccc2c3c1O[C@H]1C(=O)[C@@H](C)[C@H](C)C4C(C2)N(CC2CCC2)CCC341` (stereo not given in full), for which the ED50 in test [1] and in [2] was over 26 µmol/kg in each case. Take `Oc1ccc2c(c1)[C@@]13CCCC[C@@]1(O)[C@@H](C2)N(CC1CCC1)CC3` [BUTORPHANOL]: the ED50 was 2 µmol/kg in test [1] and 0.3 µmol/kg in test [2]. The matching figures for `COc1ccc2c3c1O[C@H]1C(=O)[C@@H](C)CC4C(C2)N(CC2CCC2)CCC341` (stereo not given in full): over 25 µmol/kg and over 25 µmol/kg. Turning to `COc1ccc2c3c1O[C@H]1C(=O)CC[C@@]4(O)[C@@H](C2)N(C)CC[C@]314` [OXYCODONE], the ED50 in [3] was found to be 2.9 µmol/kg; in test [2], 1.5 µmol/kg. As for `COc1ccc2c3c1O[C@H]1C(=O)CCC4C(C2)N(CC2CC2)CCC341` (stereo not given in full), the median effective dose (ED50) was 7.9 µmol/kg in test [1] and 39.6 µmol/kg in test [2]. The matching figures for `COc1ccc2c(c1O)C13CCN(CC4CC4)C(C2)C1C[C@H](C)C(=O)C3` (stereo not given in full): over 28 µmol/kg and 9.7 µmol/kg. Turning to `C[C@H]1CC2(O)C3Cc4ccc(O)c5c4C2(CCN3CC2CCC2)[C@@H](O5)C1=O` (stereo not given in full), the ED50 in test [1] worked out at 14.6 µmol/kg; in test [2] it was 3.5 µmol/kg. On to `C[C@@H]1C(=O)[C@@H]2Oc3c(O)ccc4c3C23CCN(CC2CCC2)C(C4)C3[C@H]1C` (stereo not given in full), for which the ED50 came to 6.5 µmol/kg in test [1] and 15 µmol/kg in [2].

On to `CN1CC[C@]23c4c5ccc(O)c4O[C@H]2C(=O)CC[C@H]3[C@H]1C5` [HYDROMORPHONE], for which the ED50 was 1.3 µmol/kg in test [3] and 0.3 µmol/kg in test [2].
